# From ChEMBL document CHEMBL4513216, “Probing the Open Global Health Chemical Diversity Library for Multistage-Active Starting Points for Next-Generation Antimalarials” (ACS Infect Dis, 2020)
# Test: Toxicity liver stage against HepG2, at 10uM
# Format: cell-based
# Parameters: test concentration 10 uM, cell line HepG2-A16-CD81EGFP
# Conditions: human, HepG2-A16-CD81EGFP cells; read-out: INHIBITION
# How it was run: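 Uninfected HepG2-A16-CD81EGFP cells, 3 × 10^3 per well, 1536-well, plated on prespotted compound at 10 μM final, parasite-free screening media added to match infected plates; puromycin 10 μM positive, DMSO 0.5% negative; run in parallel with 48 h PbLuc assay at 37 °C, 5% CO2; viability by CellTiter-Glo luminescence, normalized to controls.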
row,SMILES,cytotoxicity at 10 µM [%]
1,O=C1N(c2cncnc2)CCC12CCCN(Cc1ccccn1)C2 (stereo not given),-9.35
2,CC1(CCC(=O)N2CCC(n3cc(C4(O)CCCC4)nn3)CC2)CC1,-7.69
3,c1cnc(N2CCOCC3(CN(Cc4ccsc4)CCO3)C2)nc1 (stereo not given),5.83
4,O=C1OC2(CCN(C3CCCOC3)CC2)CN1CCc1ccccc1 (stereo not given),-17.5
5,CCOCCN1CCN(c2ccc(C#N)cn2)CC1,-4.21
6,CCC(C#N)NC(=O)CCNC(=O)C(C)(C)C (stereo not given),-1.55
7,CCCOCCN1CCC2(CC1)CC(c1ccccc1)C(=O)N2C (stereo not given),38.1
8,CN1CCO[C@@H]2CN(S(=O)(=O)c3ccccc3F)CC[C@@H]2C1,1.35
9,Cc1c(C(=O)N[C@H]2CN(CCS(C)(=O)=O)C[C@@H]2C2CC2)cnn1C,7.02
10,CC(=O)N1CCCN(Cc2ccon2)c2ccccc21,0.616
11,CCN(CC(O)c1ccc(C)cc1)C(=O)NC(C)C (stereo not given),-7.74
12,Cc1nn(C)c2ncnc(N3CCC(O)(CN4CCCC4)CC3)c12,2.68
13,CNC(=O)CS(=O)(=O)C1CCN(S(=O)(=O)c2cccnc2)CC1,-1.68
14,Cc1[nH]c(=O)[nH]c(=O)c1CC(=O)N1CCCN(CC2CC2)C(C(C)C)C1 (stereo not given),-160
15,O=C(CCCc1cn[nH]c1)N1C[C@H](CO)C[C@H](CN2CCCC2)C1,-10.2
16,CCc1nc(NCCCOC)c2c(n1)c(C)nn2C,2.92
17,CCSc1ccc(NC(=O)NC(C)c2c(C)nn(C)c2C)cn1 (stereo not given),-2.6
18,Cc1ccc(CS(=O)(=O)Cc2nc(N)nc(N(C)C)n2)cc1,3.13
19,COCCCN1C(=O)CC[C@H]2CN(c3ccnc4ccccc34)CC[C@H]21,-3.63
20,COc1cccc(Nc2nc(C3CCCNC3)c3ccccn23)c1 (stereo not given),-0.47
21,CCN1CCC(N2CCN(C)C3(CCC(=O)N(CCOC)CC3)C2)CC1 (stereo not given),-0.724
22,CN(C)[C@@H]1CN(C(=O)c2cc3cccc(F)c3[nH]2)C[C@H]1O,-1.49

row,SMILES,cytotoxicity at 10 µM [%]
1,O=C(C1CC1)N1CC[C@@H]2[C@H](CC1)N(Cc1cccnc1)CCS2(=O)=O,-1.84
2,Cc1cc(C(=O)N(C)Cc2cccs2)nc(N2CCCC2)n1,7.85
3,NC1CCc2nc(-c3cccnc3)nc(Nc3ccc(F)cc3)c2C1 (stereo not given),-10.5
4,CCc1cc(N(C)CCCO)n2nccc2n1,1.77
5,Cc1nc(NC(=O)N(C)Cc2ccoc2)nn1C,-6.03
6,Cc1ccsc1CN1CCn2c(COc3cccnc3)cnc2C1C (stereo not given),-99.4
7,CN(C)c1ccc(C(=O)Nc2ccn(CCc3ccncc3)n2)cc1,-4.59
8,CCOc1ccnc(N2CCN(C(=O)c3cc[nH]n3)CC2)n1,8.82
9,COCCN(CCOC)C(=O)c1c[nH]nc1-c1cccc(F)c1,-0.25
10,O=C(NS(=O)(=O)c1cccnc1)C1CC(c2ccccc2)=NO1 (stereo not given),-8.87
11,CN(C)S(=O)(=O)N1CC[C@H]2OCC[C@@]2(COc2cccnc2)C1,11.2
12,COCCNC(=O)c1cn(C(C)(C)C)c2ncccc12,2.74
13,Cc1nc(CN2Cc3nccn3CC(COCC3CC3)C2)cs1 (stereo not given),11.3
14,Cc1cc(C)n(CC2CCCN2Cc2cscn2)n1 (stereo not given),-7.65
15,Cc1ccc(CN2CCC3(CC2)CN(c2cnn(C)c2)C(=O)CO3)o1,2.96
16,CCNC(=O)C(C)NC(=O)Nc1ccccc1SC(F)(F)F (stereo not given),-9.5
17,COc1cccc(CN2CC(O)CN(C(=O)C(C)(C)C)CC2=O)c1OC (stereo not given),-57.6
18,CCOCc1nc2c(c(N3CCCn4nc(C)cc4C3)n1)CCNCC2,11.3
19,Cc1ncsc1CN1C[C@H](C(=O)NCC2CC2)[C@@H]2CCO[C@@H]2C1,-3.17
20,COc1cccc(C(O)C(=O)N(C)CCc2ccccn2)c1 (stereo not given),0.413
21,COc1ccc(CNc2nc(C3CC3)no2)cc1OC,4.44
22,CC(C)c1csc(C2CCCN(C(=O)c3ccc[nH]3)C2)n1 (stereo not given),-48.6

row,SMILES,cytotoxicity at 10 µM [%]
1,O=C(Cc1ccccc1)N1CCCC2(COCCN(CC3CC3)C2)C1 (stereo not given),-1.03
2,COc1ccc2c(C)c(C(=O)NCCCc3csc(N)n3)oc2c1,2.58
3,COc1ccnc(N2CCN(C(=O)c3cnc(C4CC4)s3)CC2)n1,-5.35
4,CC(C)[C@@H]1CN(CCOc2ccc(Cl)cc2)C[C@H]1NS(C)(=O)=O,-52.4
5,O=C(CSC1CCCC1)N1CCN(C(=O)C2CC2c2cccs2)CC1 (stereo not given),4.48
6,Cc1nccn1C1CCCN(C(=O)c2ccc3c(c2)NC(=O)CO3)C1 (stereo not given),-11.5
7,Cc1cccc(CN2C[C@H]3CC[C@@H](C2)N(Cc2c(C)noc2C)C3=O)n1,0.296
8,COc1cccc(-c2ncc(CN3C[C@H]4CC[C@@H](C3)N(C)C4=O)s2)c1,6.74
9,Cc1cc(C(=O)N2CCCC(N3CCNC3=O)C2)nn1C(C)(C)C (stereo not given),-1.44
10,c1cnn(CC2CCCCN2Cc2cn3ccsc3n2)c1 (stereo not given),-7.08
11,Cc1cnc(C(=O)N2CCC3(CC2)CC(c2ccccc2)C(=O)N3)cn1 (stereo not given),4.9
12,COc1ccc(CN(C)[C@@H]2CN(S(=O)(=O)C(C)C)C[C@H]2O)cc1,0.465
13,CN(C)C(=O)NCc1cc2n(n1)CCCN(CC1[C@H]3CNC[C@@H]13)C2 (stereo not given in full),-5.77
14,CC(Cn1cccn1)NC(=O)NCc1ccc(OC2CCCC2)nc1 (stereo not given),-12.9
15,Cc1cnc(-c2nc(-c3cccc(CN4CCOCC4)c3)no2)cn1,-4.21
16,CCCS(=O)(=O)N1CC(=O)N(CCCc2ccccc2)CC(O)C1 (stereo not given),-17
17,N#Cc1ccc(F)c(CNC(=O)NCCC(=O)NC2CCCC2)c1,-5.95
18,Nc1nccc(N2CCC(Cc3ccccc3Cl)(C(=O)O)CC2)n1,-21.8
19,Cc1cc2c(=O)n3c(nc2s1)CCN(C(=O)c1ccncc1)CC3,1.08
20,O=C(CS(=O)(=O)Cc1cccc(Br)c1)Nc1cn[nH]c1,0.575
21,CC(C)n1c2ccccc2c2c1cc(C(=O)NC1CC1)n2C(=O)N(C)C,-109
22,COc1ccc(C(=O)COc2coc(CN3CCCCC3)cc2=O)cc1,5.12

row,SMILES,cytotoxicity at 10 µM [%]
1,CCc1nc(C2CCCN2C(=O)CCc2nc(C(C)(C)C)no2)no1 (stereo not given),-0.819
2,COc1ccnc(NC(=O)c2cscc2C)c1,-16
3,COc1ccc(C(CNC(=O)Nc2cc(C)nn2C)N(C)C)cc1 (stereo not given),3.31
4,Cc1nc(CN2CCC(CNC(=O)NCCC3CCC3)CC2)oc1C,-0.5
5,CN1CCN(C2CCN(CC(O)c3ccccc3)CC2)C1=O (stereo not given),1.76
6,CN(CCc1cn[nH]c1)Cc1nc(Cc2cccc(C(F)(F)F)c2)no1,0.361
7,CC(C)CCC(=O)NCCc1ccn(-c2ccccc2)n1,-14.6
8,O=C(NCCc1ccccc1)C1CCN(C(=O)Cn2cncn2)C1 (stereo not given),2.55
9,CCOc1ncccc1CNS(=O)(=O)c1ccc2c(c1)CCC2,13.3
10,CC(=O)N1CC(C)CN(C(=O)c2cnccn2)c2ccccc21 (stereo not given),3.82
11,Cc1ccc(OCc2occc2C(=O)N2CCCCC(N)C2)cc1 (stereo not given),-8.84
12,COc1cc(C)nc(N2CCN(C(=O)COCC3CC3)CC2)n1,-5.92
13,CCc1cnc(N2CCCOC(CN3CCCC3)C2)nc1 (stereo not given),-5.77
14,O=C(c1cnccn1)N1C[C@@H]2OCC(=O)N(CC3CCCCC3)[C@@H]2C1,-4.97
15,c1ccc(NC[C@@H]2CCC[C@@H]3CN(Cc4cc[nH]n4)C[C@@H]32)nc1,-111
16,COCCN(Cc1ccc(F)cc1Cl)C(=O)c1cc(C)no1,8.75
17,COc1ccnc(N2CCN(C(=O)Cc3ccsc3)CC2)n1,-3
18,CN(C)CCNc1cc(-c2ncccc2Cl)c2cc[nH]c2n1,8.45
19,Cc1noc(C2CN(S(=O)(=O)C3CC3)Cc3ccnn3C2)n1 (stereo not given),7.19
20,N#Cc1c(C2CC2)cc(-c2ccc(F)c(F)c2)nc1N,-5.73
21,CCc1nc(CN2CCCN(C(=O)Cc3cccs3)CC2)cs1,2.55
22,O=C(c1cn(-c2ccc(C(F)(F)F)cn2)nn1)N1CCCCCC1,-57.4

row,SMILES,cytotoxicity at 10 µM [%]
1,Cc1c(C(C)NC(=O)Nc2ccc(F)cc2F)cnn1C (stereo not given),-46.2
2,O=C(COC1CCCCC1)Nc1ccn(CCc2ccncc2)n1,-3.87
3,COc1ccc(-c2nc(C#N)c(N(C)C)o2)cc1OC,-4.91
4,Cc1nc(CSCc2ccc(OCC(F)(F)F)nc2)no1,-2.34
5,CCc1ccc2nc(C)cc(C(=O)N[C@@H]3CCCNC3)c2c1,-5.09
6,CN(C)C(=O)CCS(=O)(=O)Cc1cc(Cl)c2c(c1)OCCO2,9.15
7,C[C@@H]1CN(Cc2ccccc2F)CC(C(N)=O)O1 (stereo not given in full),1.95
8,Cc1cc(NCCC(=O)NC(C)C)nc(-c2ccncc2)n1,-6.74
9,CNS(=O)(=O)CC1CCCN1c1ccccn1 (stereo not given),2.83
10,CN(CCCc1cnn(C)c1)C(=O)C1COc2ccccc2C1 (stereo not given),-5.91
11,Cc1cnn(CCNCc2nccn2CC(F)(F)F)c1,6.51
12,COCC(=O)N1CCCCC1c1nccc(C)n1 (stereo not given),-14.6
13,Cn1nc(C2CNCCO2)cc1CCOc1ccc(C(F)(F)F)cc1 (stereo not given),-7.54
14,Cc1cc(CN(C)C(=O)NC(C)c2nncn2C)no1 (stereo not given),8.79
15,CC(=O)NC1(C(=O)N(C)Cc2c(C)noc2C)CCCCC1,14.4
16,CO[C@@H]1c2ccccc2C2(CCN(C(=O)CNS(C)(=O)=O)CC2)[C@H]1O,11.1
17,Cn1ccnc1-c1cccc(NC(=O)NCCCN2CCOCC2)c1,-5.01
18,COCc1nn(C(C)C)c2c1CCN(Cc1ccc(C)o1)C2,2.32
19,CCc1nc(N2CCOCC2)ncc1C(=O)NC(c1cccs1)C(C)C (stereo not given),12.3
20,Cc1noc(C)c1-c1cc(CCC2CN(C(=O)CN)CCO2)ncn1 (stereo not given),2.89
21,CCc1nc(CN2CCCC(NCc3nc4cccnc4[nH]3)C2)no1 (stereo not given),1.92
22,Cc1nn(C)c(Cl)c1C1CCCN1CC(=O)N1CCCCC1 (stereo not given),0.347
